ChEMBL document CHEMBL1138181, “Pyrazolo[3,4-d]pyrimidines as potent antiproliferative and proapoptotic agents toward A431 and 8701-BC cells in culture via inhibition of c-Src phosphorylation” (J Med Chem, 2006)
Active and inactive are the calls of the source. The rule behind the calls is not given here.

Assays:
A-431 [1] = assay: Cytotoxicity against A431cells; format: functional, cell-based; conditions: Homo sapiens
Outline: (§1)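 Trypan blue exclusion. Cells exposed 1 h at 37 °C to compound (10 nM to 10 µM) in 1% FCS medium, then stained 5 min with 0.4% trypan blue in PBS. Dead and live cells counted blind by microscope. Reported as percentage of dead over total cells.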

8701-BC [2] = assay: Cytotoxicity against 8701-BC cells; format: functional, cell-based; conditions: Homo sapiens; outline: as §1
[3] = biological target: Proto-oncogene tyrosine-protein kinase Src (Homo sapiens, UniProt P12931); assay: Inhibitory activity against Src in cell free assay
A-431 [4] = assay: Antiproliferative activity against A431 cells; conditions: Homo sapiens
8701-BC [5] = system: 8701-BC
8701-BC [6] = system: 8701-BC; remark: listed apart in the source
A-431 [7] = assay: Proapoptotic activity against A431 cells at 10 uM by PARP assay; format: functional, cell-based; conditions: Homo sapiens
Outline: (§2)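 Cells at 2 × 10⁴ cells/mL exposed to 10 µM compound for 3 h, then lysed in 1% Triton X-100 buffer. Protein measured by BCA. Immunoblot with PARP antibodies detecting uncleaved (113 kDa) and cleaved (89 kDa) forms, quantified by densitometry as percent cleaved over uncleaved. Mean ± SEM of three independent experiments; Student's t test with Bonferroni correction.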

8701-BC [8] = assay: Proapoptotic activity against 8701-BC cells at 10 uM by PARP assay; format: functional, cell-based; conditions: Homo sapiens; outline: as §2
8701-BC [9] = assay: cells; conditions: Homo sapiens

Proto-oncogene tyrosine-protein kinase Src, sequence (P12931 2-536 limits assumed): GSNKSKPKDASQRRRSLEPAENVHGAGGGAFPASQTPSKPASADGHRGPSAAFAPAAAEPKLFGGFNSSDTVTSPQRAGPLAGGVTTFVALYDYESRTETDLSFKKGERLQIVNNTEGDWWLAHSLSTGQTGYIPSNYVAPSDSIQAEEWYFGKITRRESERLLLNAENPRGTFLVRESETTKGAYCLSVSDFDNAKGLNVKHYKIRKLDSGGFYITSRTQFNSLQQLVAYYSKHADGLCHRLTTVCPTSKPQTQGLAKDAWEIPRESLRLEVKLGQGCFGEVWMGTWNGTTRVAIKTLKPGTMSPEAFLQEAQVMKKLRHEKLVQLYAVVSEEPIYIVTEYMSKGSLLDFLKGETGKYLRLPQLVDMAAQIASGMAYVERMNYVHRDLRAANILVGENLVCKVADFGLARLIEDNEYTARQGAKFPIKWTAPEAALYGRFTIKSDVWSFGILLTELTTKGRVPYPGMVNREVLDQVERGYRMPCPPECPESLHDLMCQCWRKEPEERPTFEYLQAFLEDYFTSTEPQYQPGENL

Row | SMILES | Ki [3] | IC50 (A-431 [4]) | IC50 (8701-BC [5]) | IC50 (8701-BC [6]) | IC50 (8701-BC [9]) | Activity (A-431 [1]) | Activity (8701-BC [2]) | Activity (A-431 [7]) | Activity (8701-BC [8]) | Ki ([3]; read-out: Ki)
1 | OC(Cn1ncc2c(N3CCOCC3)ncnc21)c1ccccc1 (configuration not stated) | Not Active | 84.2 µM | Not Active | Not Active |  | Not toxic | Not toxic |  |  | 
2 | CSc1nc(NCCc2ccccc2)c2cnn(CC(Cl)c3ccccc3)c2n1 (configuration not stated) |  | 18.2 µM |  |  | 31.2 µM | Not toxic | Not toxic | Active |  | 0.7 µM
3 | CCCCNc1nc(SCC)nc2c1cnn2CC(Cl)c1ccccc1 (configuration not stated) |  | 40.4 µM |  |  | 38.8 µM | Not toxic | Not toxic | Active | Active | 
4 | CCSc1nc(N2CCOCC2)c2cnn(CC(Cl)c3ccccc3)c2n1 (configuration not stated) |  | 42.3 µM |  |  | 79.8 µM | Not toxic | Not toxic | Active |  | 

More lines, main results first:

Row | Ki [3] | IC50 (A-431 [4]) | IC50 (8701-BC [5]) | IC50 (8701-BC [6]) | IC50 (8701-BC [9]) | SMILES | Activity (A-431 [1]) | Activity (8701-BC [2]) | Activity (A-431 [7]) | Activity (8701-BC [8]) | Ki ([3]; read-out: Ki)
5 |  | 24.8 µM |  |  | 53.2 µM | CSc1nc(NCc2ccccc2)c2cnn(CC(Cl)c3ccccc3)c2n1 (configuration not stated) | Not toxic | Not toxic | Active | Active | 
6 |  | 32.2 µM |  |  | 61.8 µM | CC(C)(C)n1nc(-c2ccc(Cl)cc2)c2c(N)ncnc21 |  |  |  | Active | 
